Bioassay records as filed in PubChem.
TRPC4 agonist = activators of mouse TRPC4 channel, primary screen, Fluo4 calcium, HEK293 TRPC4beta/mu-opioid cells. Fluo4 calcium fluorescence; stronger effect = higher value. Short transient receptor potential channel 4 (Mus musculus), Q9QUQ5. 0.49% of 310,000 active. AID 2237, 2010. B-score at 10 µM;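 active = B-score above 5 SD of library B-scores, and initial fluorescence ratio not above library mean plus 5 SD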;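 also: positive B-score marks a calcium rise read as TRPC4 activation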
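Assay system – TRPC4beta and mu-opioid receptor HEK293 stable cells · Measured by – Fluo4 fluorescence, kinetic · Schedule – dye loading 45 min room temperature, 110 s kinetic read · Read-out – B-scored integrated calcium fluorescence ratio · Controls – buffer and maximal DAMGO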
TRPC6 inh = mouse TRPC6 channel inhibitors, primary screen, cell-based, HEK293, membrane potential dye. B-score at 10 µM. AID 2553, 2010. ACh-evoked depolarization; stronger effect = lower value. 1.1% of 310,000 active;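 active = B-score under library mean minus 3 SD, initial fluorescence not abnormally high, positive integrated signal ratio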;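 also: B-score derived from integrated fluorescence ratio over the kinetic read; more negative B-score means stronger inhibition of depolarization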
TRPC4 block = inhibitors of mouse TRPC4 channel, primary screen, Fluo4 calcium, HEK293 TRPC4beta/mu-opioid cells | AID 2247, 2010 | B-score at 10 µM | Short transient receptor potential channel 4 (Mus musculus), Q9QUQ5 | 0.39% of 300,000 active | DAMGO-evoked Fluo4 calcium flux; stronger effect = lower value;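 active = B-score over 3 SD under the library average, no early fluorescence shift, positive overall ratio signal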
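Assay system: HEK293 cells with stable TRPC4beta plus mu-opioid receptor expression. Dosing: single dose. Measured by: Fluo4 Ca2+ flux fluorescence. Also added: DAMGO in two steps, submaximal then maximal. Read-out: B score from integrated Fluo4 fluorescence ratio.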
TRPC6 act = mouse TRPC6 channel activators, primary screen, cell-based, HEK293, membrane potential dye | Short transient receptor potential channel 6 (Mus musculus), Q61143 | HEK293-TRPC6 membrane potential dye fluorescence; stronger effect = higher value | B-score at 10 µM | 0.13% of 310,000 active;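 active = B-score of the integrated fluorescence ratio above library mean plus 3 SD, and starting fluorescence ratio within library mean plus 5 SD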;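 also: higher score means more depolarization so channel activation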
TRPC4 potent = positive allosteric modulators of TRPC4, primary screen, cell-based, mouse TRPC4beta, HEK293 mu-opioid, Fluo-4 calcium. Short transient receptor potential channel 4 (Mus musculus), Q9QUQ5. DAMGO EC20, Fluo-4 Ca2+ flux; stronger effect = higher value. B-score at 10 µM. 0.42% of 310,000 active. AID 2227, 2009;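 active = B-score of calcium response area above 5 SD of library B-scores, with initial fluorescence ratio within 5 SD of library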;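 also: B-score of integrated fluorescence ratio over time as area under calcium response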
The depositor's hits bear a star; i = inactive. Rows were chosen to be rich in hits. Some 2.3% of all compounds tested hit in one or more screens of this group.

SMILES	TRPC4 agonist	TRPC6 inh	TRPC4 block	TRPC6 act	TRPC4 potent
O=C(CSc1nnc(-c2ccccc2Cl)o1)Nc1ccccn1	i	i	i	i	i
COc1ccc(C(=O)C2CCCN(Cc3ccc4nonc4c3)C2)c(OC)c1 (centres undefined)	i	i	-6*	i	i
N#CC1=C(N)C2=CCCC[C@H]2[C@H](c2cccc(F)c2)C1(C#N)C#N	i	i	i	i	34*
Cc1nnc(Cn2cnc3c2c(=O)n(C)c(=O)n3C)o1	i	i	i	i	i
Cc1ccc(OCC(O)CN2CCN(Cc3ccc4c(c3)OCO4)CC2)cc1C (centres undefined)	i	i	i	i	i
Clc1ccc2[nH]c3c(c2c1)CNCC3	i	i	i	i	19*
CCC1CCCCN1Cc1nc2c(c(=O)n(C)c(=O)n2C)n1Cc1ccccc1 (centres undefined)	i	i	-6*	i	i
Cc1cccc(-n2ccnc2CN2CCC(CO)(Cc3ccccc3)CC2)c1	i	i	-7*	i	i
COc1ccc(C(CNC(=O)Cc2ccc(-c3ccccc3)cc2)N(C)C)cc1 (centres undefined)	202*	i	i	i	i
O=c1[nH][nH]c(-c2ccccc2)c1C=Nc1ccc(F)cc1F	i	i	i	i	79*
Cc1cc(CN2CCCC(C(=O)Nc3ccc(-c4nc5ccccc5[nH]4)cc3)C2)n[nH]1 (centres undefined)	i	i	-5*	i	i
CC(OC(=O)Cc1n[nH]c(=O)c2ccccc12)C(=O)Nc1cccc([N+](=O)[O-])c1 (centres undefined)	i	i	i	i	11*
Cc1ccccc1CCNC(=O)Cn1ccc2cc(S(=O)(=O)N3CCCC3)ccc21	i	i	i	i	i
O=C(O)CCN1C(=O)/C(=C/c2ccc(-c3nc4ccccc4s3)o2)SC1=S	i	i	i	i	i
COc1ccc(/C=N/NC(=O)C2COc3ccccc3O2)cc1OC (centres undefined)	150*	i	i	i	i
Cc1ccc(C)c(N(CC(=O)NCc2ccco2)C(=O)CNS(=O)(=O)c2ccccc2)c1	i	i	i	i	i
O=C(CNS(=O)(=O)c1ccc([N+](=O)[O-])cc1)N/N=C\c1ccc(O)cc1	i	i	i	i	12*
COc1ccc(C2=NS(=O)(=O)N(C)C(C(=O)NCc3ccc(F)cc3)=C2)cc1OC	i	i	i	i	i
CCC(C)c1ccc(S(=O)(=O)N2CCN3CCCC3C2)cc1 (centres undefined)	i	i	i	i	i
O=[N+]([O-])c1ccc(C2CNC(c3ccccc3)O2)cc1 (centres undefined)	i	i	i	i	14*
O=C(NCCCn1ccnc1)c1nc(Cn2cc(Br)cn2)no1	i	i	i	i	i
CC(NCCC1(Cc2ccccc2Cl)CCOC(C)(C)C1)c1cccs1 (centres undefined)	68*	i	i	i	i
COc1ccccc1N1CCN(C(=O)c2ccc3c(c2)NC(=O)C(CSCc2ccccc2C)N3)CC1 (centres undefined)	i	-8.77*	i	i	i
CCOc1ccc(OCC(O)CNC2CCN(Cc3ccccc3)CC2)cc1 (centres undefined)	108*	i	-6*	i	i
N#CCCN(C(=O)COC(=O)Cc1ccc(Br)cc1)c1ccccc1	i	i	i	i	i
SMILES	TRPC4 agonist	TRPC6 inh	TRPC4 block	TRPC6 act	TRPC4 potent
CC(NS(=O)(=O)c1ccc(Br)cc1)C(c1cccs1)N1CCOCC1 (centres undefined)	i	i	i	i	i
Cc1nc(C)c(C(=O)NNS(=O)(=O)c2ccc3ccccc3c2)s1	i	i	i	i	i
CCc1cc(=O)oc2cc(C)cc(OCC(=O)NCCCn3ccnc3)c12	i	i	i	i	i
COc1ccc(CCN(C)C(=O)c2cc(S(=O)(=O)N3CCCCC3)ccc2Cl)cc1OC	i	i	-7*	i	i
CNCc1ccccc1Sc1cccc2ccccc12	46*	i	-6*	i	i
CC1CC(C)CN(CCC(=O)Nc2cccc(Cl)c2)C1 (centres undefined)	60*	i	i	i	i
COCCCNCCCCOc1c(Cl)cc(C)cc1Br	i	i	i	i	i
Cc1ccc(S(=O)(=O)N2CC=C(c3ccc(F)cc3)CC2)cc1	i	i	i	i	i
Cc1ccsc1/C=C/C1=Cc2c(sc(NC(=O)CSc3n[nH]c(N)n3)c2C#N)C(C)(C)C1	i	i	i	i	90*
Cc1c(N(C)S(=O)(=O)c2cc(C(=O)Nc3ccccn3)ccc2Cl)c(=O)n(-c2ccccc2)n1C	i	i	-5*	i	i
Cn1c(=O)c2c(nc(SCCN3CCOCC3)n2Cc2ccccc2Cl)n(C)c1=O	i	i	i	i	i
Cc1nc(N2CCN(C)CC2)c2c3c(sc2n1)CCCC3	i	-5.44*	i	i	i
CCn1cc(CN2CCC(n3nccc3NC(=O)c3ccc(OC)cc3)CC2)cn1	i	i	i	i	i
O=c1c(NCCc2ccc(Cl)cc2)c(-c2ccccc2)c1=O	i	i	i	i	14*
O=C(NCCNC1CCC(c2ccccc2)CC1)c1ccc(F)cc1 (centres undefined)	61*	i	i	i	i
Brc1ccc(/C=N/Nc2ccc3ccccc3n2)cc1	i	i	i	i	i
Cc1cc(C)n(C(=O)/C(C#N)=N/Nc2cc(Cl)cc(Cl)c2)n1	i	-6.52*	i	i	i
COC(=O)Cn1c(=NC(=O)c2ccc([N+](=O)[O-])s2)sc2cc(Br)ccc21	i	i	i	i	i
COc1ccc(C(CNC(=O)C(Cc2ccccc2)NC(N)=O)N(C)C)cc1 (centres undefined)	112*	i	i	i	i
CCCCCCn1c(N2CCN(c3ccccc3)CC2)nc2c1c(=O)n(C)c(=O)n2C	i	i	i	i	94*
CN(C)C(CNC(=O)CCc1c[nH]c2ccccc12)c1ccccc1 (centres undefined)	138*	i	i	i	i
COc1ccc(-c2cc(C(F)(F)F)c3c(N)c(C(=O)NCCSC)sc3n2)cc1	i	i	i	i	i
